“Also recorded” adds a separate entry of the source.
Assays:
[1] = system: cardiac troponin T (cTNT) alternative splicing in COS7 cells; test: cTNT mini-gene splicing control; type: cell-based; details: 500 µM; splicing not regulated by Sam68
Procedure, shortened: (§1)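 COS7 cells were co-transfected with the 60 CGG-repeat mini-gene and a PLEKHH2 or cTNT mini-gene, whose splicing is not under Sam68 control. Compound treatment and RT-PCR followed the same procedure: medium with test compound for 16–24 h, total RNA extraction, reverse transcription, 25–30 PCR cycles, then gel separation and quantification of the splice isoforms.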

[2] = system: r(CGG)12-DGCR8Δ complex; test: TR-FRET protein displacement assay; type: biochemical
[3] = system: r(CGG)12; test: Competition dialysis, r; type: binding; details: 2 µM RNA, 0.7 µM ligand
Procedure, shortened: (§2)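 2 µM RNA or DGCR8Δ protein was placed in dialysis units (MWCO 2,000) immersed in 0.7 µM ligand. Two buffer-only units were tracked by absorbance to confirm equilibration. SDS was then added to 1% final, and absorbance gave total ligand inside the units and free ligand in the dialysate. Bound ligand was calculated as total minus free.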

[4] = system: r(CGG)^exp nuclear foci in COS7 cells; test: FISH assay of r; type: cell-based; details: COS7 cells expressing r(CGG)60 and GFP
Procedure, shortened: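 COS7 cells on coverslips were co-transfected with r(CGG)60 and GFP plasmids, then treated with test compound. Cells were fixed in 4% paraformaldehyde for 15 min and permeabilized with 0.5% Triton X-100. They were prehybridized for 30 min in 2X SSC/40% formamide, then hybridized for 2 h with a (CCG)8-Cy3 DNA probe. After DAPI counterstaining, cells were imaged by confocal or fluorescence microscopy; only GFP-positive cells were scored for nuclear foci.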

[5] = target: RNA containing one 5’CGG/3’GGC motif (1x1 nucleotide GG internal loop); test: RNA-binding assay via Hoechst 33258 dye displacement; details: competition with Hoechst 33258 (1 µM), RNA 1 µM
Procedure, shortened: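 RNA was annealed at 60 °C for 5 min in phosphate buffer (8 mM Na₂HPO₄ pH 7.0, 185 mM NaCl, 0.1 mM EDTA, BSA), then slow-cooled. Titrating RNA into 1000 nM Hoechst 33258 (ex 360/40, em 460/40 nm) gave the dye Kd. Test compound was then titrated into 1 µM RNA plus 1 µM Hoechst. Loss of fluorescence was fit to a competitive binding equation to obtain Kd.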

[6] = system: SMN2 exon 7 alternative splicing in COS7 cells; test: SMN2 pre-mRNA splicing by RT-PCR in FXTAS cell model; type: cell-based
Procedure, shortened: (§3)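 COS7 cells were grown in DMEM with 10% FBS and GlutaMax. At 90–95% confluency they were transfected with equal amounts of a plasmid carrying 60 CGG repeats and an SMN2 or Bcl-x mini-gene. About 5 h later, medium containing test compound replaced the transfection mix. After 16–24 h, total RNA was extracted with on-column DNase digestion. Roughly 300 ng was reverse transcribed and 150 ng went to PCR for 25–30 cycles. Isoforms were gel-separated, imaged and quantified.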

[7] = system: PLEKHH2 alternative splicing in COS7 cells; test: PLEKHH2 mini-gene splicing control; type: cell-based; details: 500 µM; splicing not regulated by Sam68
Procedure, shortened: as §1

[8] = system: DGCR8Δ; test: Competition dialysis, DGCR8Δ; type: binding; details: 2 µM protein, 0.7 µM ligand
Procedure, shortened: as §2

[9] = system: Bcl-x exon 2 alternative splicing in COS7 cells; test: Bcl-x pre-mRNA splicing by RT-PCR in FXTAS cell model; type: cell-based
Procedure, shortened: as §3

[10] = system: fully paired RNAs; test: Competition dialysis, fully paired RNAs; type: binding; details: 2 µM RNA, 0.7 µM ligand
Procedure, shortened: as §2

[11] = COS7 cells expressing r(CGG)60, 100 µM
[12] = COS7 cells expressing r(CGG)60, 500 µM
[13] = cells that do not express r(CGG)60

Cc1c2cc[n+](CCN3CCCCC3)cc2c(C)c2c1[nH]c1ccc(O)cc12 [1a, 9-hydroxy-5,11-dimethyl-2-(2-(piperidin-1-yl)ethyl)-6H-pyrido[4,3-b]carbazol-2-ium]
Effect on cTNT alternative splicing [1]: did not affect
Percentage displacement at 25 µM ([2]; 25 µM compound, protein displaced from r(CGG)12): 85 ± 1%
IC50 ([2]; read-out: IC50 for disruption of the r(CGG)12-DGCR8Δ complex, TR-FRET assay): 13 ± 0.4 µM
Binding to r(CGG)12 [3]: binds tightly
Size and number of r(CGG)exp nuclear foci [4]: reduces the size and the number of foci; also recorded: decreases r(CGG)^exp-protein aggregates
Kd [5]: 76 ± 4 nM
Improvement of SMN2 splicing defects ([6]; COS7 cells expressing r(CGG)60, 20 µM): improvement of SMN2 splicing defects can be observed
SMN2 pre-mRNA splicing level relative to wild type [6, 11]: approximately 70 % of wild type
SMN2 pre-mRNA splicing [6, 12]: restores pre-mRNA splicing to levels wild type
SMN2 pre-mRNA splicing defects ([6]; COS7 cells, CGG 60X mini-gene, Figure 4A): improves SMN2 pre-mRNA splicing defects
Effect on SMN2 splicing [6, 13]: No statistically significant effect
Effect on PLEKHH2 alternative splicing [7]: did not affect
Binding to DGCR8Δ [8]: very little binding
Improvement of Bcl-x splicing dysregulation [9, 11]: Statistically significant improvement
Bcl-x splicing [9, 12]: restoration of wild type splicing patterns
Bcl-x pre-mRNA splicing defects ([9]; COS7 cells, CGG 60X mini-gene, Figure 4B): improves Bcl-x pre-mRNA splicing defects
Effect on Bcl-x splicing [9, 13]: No statistically significant effect
Amount of ligand partitioned into fully paired RNAs relative to r(CGG)12 [10]: less than half

Reference: paper PMC3477254 (ACS chemical biology, 2012)
